Source: PubChem (several laboratories)
NPY1 pot ag = human NPY-Y1 potentiation or agonism, primary screen; P25929; NPY-Y1 expressing cells, potentiator/agonist activation; activation, % at 3.6 µM; 0.37% of 220,000 active; AID 1304; in the data active means activation above about 33%, passing the limit was not always enough;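 further: cells stimulated with NPY at EC10 then isoproterenol at EC100; 0% = low agonist plus stimulus and 100% = saturating agonist plus stimulus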
RAM network inh = inhibitors of the yeast RAM network. inhibition, % at 50 µM. 1.8% of 190,000 active. S. cerevisiae dse1pr::URA3 reporter, 5-FOA growth OD615, 2 d; analog-sensitive cbk1-as2 kinase mutant strain;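 active means inhibition above a set limit, 3 SD over mean compound inhibition, cut at about 8.4% in these data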;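 further: 0% = DMSO-only wells with no growth and 100% = 10 µM 1-NA-PP1 full growth; inhibition rescues growth on 5-FOA so higher OD means more RAM inhibition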
NPY Y2 blocker = NPY-Y2 (human) receptor antagonism. AID 793. inhibition, % at 2.7 µM. P49146. NPY-Y2 expressing cells, antagonist mode. 0.99% of 140,000 active; in the data active means inhibition above about 17%;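 further: 0% = vehicle with agonist challenge and 100% = reference antagonist with challenge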
Target sequence (P49146 whole entry, looked up): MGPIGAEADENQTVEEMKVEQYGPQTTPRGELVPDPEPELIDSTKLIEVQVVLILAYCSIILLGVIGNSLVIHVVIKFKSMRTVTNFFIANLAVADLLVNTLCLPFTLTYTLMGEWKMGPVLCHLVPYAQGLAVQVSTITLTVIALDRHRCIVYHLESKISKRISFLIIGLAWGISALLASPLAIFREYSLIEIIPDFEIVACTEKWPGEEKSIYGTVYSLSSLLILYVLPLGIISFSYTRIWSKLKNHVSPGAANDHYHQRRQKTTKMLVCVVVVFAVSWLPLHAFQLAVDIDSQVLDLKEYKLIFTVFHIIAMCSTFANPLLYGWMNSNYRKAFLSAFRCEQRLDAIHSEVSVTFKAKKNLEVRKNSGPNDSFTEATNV
WT yeast gro inh = growth inhibition of WT yeast, mitochondrial fusion screen; mitochondrial fusion phenotypic screen, WT strain; AID 1362; 2.1% of 190,000 active; inhibition, % at 10 µM; in the data active means inhibition above about 58%; tested in S. cerevisiae
NPY-Y1 antag = blocks the human neuropeptide Y Y1 receptor. P25929. HEK293-CNG Y1 cells, membrane potential fluorescence; NPY at EC95, then isoproterenol. inhibition, % at 3.6 µM. 1% of 200,000 active. AID 1040;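 active means inhibition above the campaign mean inhibition of all tested compounds plus 3 SD, cut at about 20% in these data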;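 further: 0% = DMSO wells given NPY plus isoproterenol and 100% = isoproterenol alone without NPY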
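Material: HEK293 cells with Y1 receptor plus CNG channel; times: compound incubation 1 h at room temperature, readout 45 min post-stimulation; signal: fluorescence, membrane potential probe; read-out basis: fluorescence ratio normalized to % inhibition between controls; benchmarks: full-block control isoproterenol-only wells, zero-block control NPY plus isoproterenol wells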
NPY2 pot ag = human NPY-Y2 potentiation or agonism, primary screen. cells expressing NPY-Y2, potentiator/agonist read-out. activation, % at 3.6 µM. 0.45% of 220,000 active; in the data active means activation above about 27%;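 further: cells stimulated with NPY near EC25 plus isoproterenol at EC100; 0% = vehicle plus submaximal agonist and 100% = vehicle plus saturating agonist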
* marks the source's active call; other numbers are inactive results; . = not tested or not shown. This is a sample that favours compounds with a hit; in the whole collection about 4.9% have one here.

SMILES	NPY1 pot ag	RAM network inh	NPY Y2 blocker	WT yeast gro inh	NPY-Y1 antag	NPY2 pot ag
CCOC(=O)c1ccc(Oc2nc(N(C)C)nc(N(C)C)n2)cc1	-13	-2	6	12	-3	-14
Cc1ccc(/C=C/C(=O)N2CCC(Cc3ccccc3)CC2)cc1	-19	4	12	67*	4	-12
CCS(=O)(=O)Nc1ccc(C2=NN(C(=O)c3ccco3)C(c3cccc(F)c3)C2)cc1 (configuration not stated)	35	8	.	5	-6	35*
O=C(Nc1cccnc1)c1ccc(S(=O)(=O)c2ccccc2)cc1	-12	-1	.	-6	1	-6
ClC(Cl)(c1nnnn1-c1ccccc1)c1nnnn1-c1ccccc1	-13	-2	2	88*	2	1
COc1ccc(-c2ccnc(SCC(=O)c3ccc(OC)c(OC)c3)n2)cc1	7	5	4	6	-3	4
C/C(CCC12CC3CC(CC(C3)C1)C2)=N\NC(N)=S	-5	1	2	78*	2	-1
N#CCCN1CCN(CCC#N)CC1	-10	1	2	3	4	14
Cc1cc2ncn(C(=O)c3c(-c4c(Cl)cccc4Cl)noc3C)c2cc1C	-7	3	1	15	0	-3
CC1Cc2ccccc2N1Cc1nc2cc(Cl)ccc2c(=O)[nH]1 (configuration not stated)	65*	1	1	8	-1	61*
NC(=S)N=Nc1c(O)n(Cc2ccccc2)c2ccccc12	7	6	10	-6	4	6
CCOC(=O)N=Nc1c(O)n(Cc2ccccc2)c2ccccc12	4	11*	.	9	-2	-1
COc1cccc(NC(=O)OCCN2CCN(Cc3ccccc3)CCC2=O)c1	-19	0	2	-4	-2	4
CN1OCC(S(=O)(=O)c2ccccc2)C1c1ccccc1 (configuration not stated)	-6	2	.	-18	8	17
c1ccc(C2=NN(c3ccccc3)CC2)cc1	-7	.	.	.	.	-11
COc1ccccc1NC(=O)C(=O)NCc1ccccc1Cl	-7	8.7*	2	-1	0	5
CCOc1ccc(S(=O)(=O)N2CCCCC2)c2ccccc12	-15	9.4*	8	-6	14	-13
COc1cccc(C(=O)O/N=C(\N)Cc2ccc(Cl)cc2)c1	6	-2	2	68*	-2	-7
CC(=O)C1=C(O)C(=O)N(Cc2cccnc2)C1c1ccc(O)cc1 (configuration not stated)	9	2	.	-12	6	-1
COCCCNC(=O)CCc1ccccc1	7	2	.	-7	-2	-17
Cc1nnc(NC(=O)c2sc3nc(-c4cccs4)cc(C(F)(F)F)c3c2N)s1	-8	3	0	70*	-6	-9
Cc1ccc(-n2cccc2/C=C2\C(=N)N3N=C(C(C)C)SC3=NC2=O)cc1	19	7	.	81*	0	9
CCn1c(CNC(=O)Cc2ccc(OC)cc2)nnc1SCC(=O)c1ccccc1	-1	1	.	0	2	0
CS(=O)(=O)N(CC(O)CON=C1c2ccccc2-c2ccccc21)c1ccc(F)cc1 (configuration not stated)	3	3	-1	-13	2	1
Cc1ccc(-c2nnc(SCC(=O)N3CCOCC3)nc2-c2ccc(C)cc2)cc1	13	-1	1	74*	4	-10
SMILES	NPY1 pot ag	RAM network inh	NPY Y2 blocker	WT yeast gro inh	NPY-Y1 antag	NPY2 pot ag
Oc1ccc(N=Nc2n[nH]c(-c3ccc(Br)cc3)n2)cc1	3	8.8*	-2	2	3	-5
Cc1cc(C)c2c(N)c(-c3nc4ccccc4[nH]3)sc2n1	6	1	0	.	2	-18
CC(=O)Nc1sc2c(c1C(c1ccc(F)cc1)N1CCOCC1)CCCC2 (configuration not stated)	22	1	8	0	-1	8
CC(C)=CCc1c(O)ccc(C(=O)Cc2ccccc2)c1O	1	2	-2	81*	3	1
CCOc1cc(-c2nc(-c3ccc(OC)cc3)no2)cc(OCC)c1OCC	-17	9.6*	0	-7	5	9
O=C(Nn1c(C2CCCCC2)nc2ccccc2c1=O)c1ccc(Cl)c([N+](=O)[O-])c1	4	3	1	82*	1	0
O=C(c1ccc2c3c(cccc13)CC2)C1CCCN(Cc2ccc(OCCO)cc2)C1 (configuration not stated)	-42	1	.	4	0	-14
CN(C)c1ccc(NS(=O)(=O)c2ccc(Cl)cc2)cc1	-14	1	1	-2	-9	0
Cc1oc(C)c2c(=O)ccc3c(c12)OC(N)=C(C#N)C3c1ccccc1Cl (configuration not stated)	19	8.8*	11	-10	-13	19
O=C1SC(SCc2ccccc2)=N/C1=C\c1ccco1	7	8.8*	0	25	-4	2
O=C(CCSc1nc(-c2ccc3c(c2)OCO3)cc(C(F)(F)F)n1)NCc1ccco1	4	9.7*	8	-15	6	-9
Cc1ccc(S(=O)(=O)CC2CSc3nc(N)cc(=O)n32)cc1 (configuration not stated)	1	0	3	18	5	3
CCOc1ccc2c(c1)/C(=N/N1C(=O)c3ccccc3C1=O)C(=O)N2	4	5	.	1	0	-9
Cc1nc(-c2cccc(NS(C)(=O)=O)c2)cs1	-10	2	7	-5	4	-1
CN(Cc1ccccc1)C(=O)CSc1nc2ccccc2c(=O)n1Cc1ccco1	24	9.2*	8	24	0	17
COc1ccc(-c2cc3nc(-c4ccccc4)cc(N4CCC(O)CC4)n3n2)cc1	20	-2	.	62*	-4	-10
CN=c1scc(-c2ccccc2F)n1/N=C(\C)c1cccnc1	27	2	.	71*	8	20
Cc1ccc(C2NC(c3ccc(C)cc3)C(C)C(=NO)C2C)cc1 (configuration not stated)	-14	0	3	83*	7	-16
COc1ccccc1C(=O)NCC(=O)OC(C)C(=O)NC(=O)NC1CCCCC1 (configuration not stated)	2	2	3	6	6	0
O=C(c1cccc(Cl)c1)N1CCC(c2nc3ccccc3[nH]2)CC1	-7	1	.	-16	2	-3
COC(=O)/C=C1\SC(=NC(=O)c2ccc(C)cc2)NC1=O	3	1	.	-6	3	-10
CCOc1ccc2nc(NS(=O)(=O)Cc3ccccc3)sc2c1	-35	1	20*	16	23*	-36
COc1ccc(C2=[N+](C)CCn3cccc32)c(OC)c1	6	1	1	16	0	12
CSc1oc(-c2ccco2)nc1S(=O)(=O)c1ccc(Br)cc1	-4	8.4*	4	-17	5	-2
